“Also recorded” adds a separate entry of the source.
Columns and labels:
[1] = target: HSF2BP bound to BRME1-M (complex formed beforehand) (human) (UniProt O75031); assay: ITC
[2] = tested on: interstrand crosslink repair (pICL) in Xenopus egg extract; assay: Cisplatin interstrand crosslink repair in Xenopus egg extract; type: biochemical; details: HSF2BP 0.45 μM, peptide 1.35 μM
[3] = target: T1, HSF2BP (Homo sapiens, UniProt O75031); assay: ITC, BRME1 peptides versus full-length HSF2BP; type: binding; details: 30°C
T1 sequence (O75031 1-334): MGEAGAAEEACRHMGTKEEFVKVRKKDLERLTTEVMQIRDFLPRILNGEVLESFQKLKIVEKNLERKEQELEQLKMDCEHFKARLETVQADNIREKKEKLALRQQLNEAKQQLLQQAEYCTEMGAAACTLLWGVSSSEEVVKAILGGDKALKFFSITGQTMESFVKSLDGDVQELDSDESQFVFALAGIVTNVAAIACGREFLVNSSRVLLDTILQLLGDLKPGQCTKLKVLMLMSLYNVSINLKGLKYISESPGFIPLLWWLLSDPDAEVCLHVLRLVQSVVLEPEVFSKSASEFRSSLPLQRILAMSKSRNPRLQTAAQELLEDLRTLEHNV
In short: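 Full-length HSF2BP was His-tagged and bacterially expressed (IPTG, 20°C overnight), TEV-cleaved and SEC-purified. Synthetic BRME1 peptides: N, residues 578–601; M, 602–641; C, 649–668. In 25 mM tris pH 7.5, 250 mM NaCl, 5 mM β-mercaptoethanol at 293 and 303 K, 8–13 μM HSF2BP in the cell was titrated with 80–130 μM peptide. Injections of 10 μl every 210 s; first 2-μl injection discarded. Run in duplicate, fitted for stoichiometry, constants and thermodynamics.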

[4] = tested on: HR intermediates (X-arc) of pICL in Xenopus egg extract; type: biochemical; details: HSF2BP 0.45 μM, peptide 1.35 μM
[5] = target: the molecule itself; assay: crystal structure
[6] = tested on: HeLa cells; type: cell-based, human; details: HeLa stably producing the protein; MMC, cisplatin, talazoparib
In short: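 HeLa cells in DMEM with 10% fetal calf serum were stably co-transfected (PiggyBac) with GFP-HSF2BP and/or Flag-BRME1 variants, then selected with puromycin (1.5 μg/ml) and G418 (800 μg/ml) for 8 days; mixed populations were used. Seeded 100–1000 cells/well in technical duplicates, drugs added next day: MMC 2 h, cisplatin or talazoparib overnight. Coomassie-stained colonies counted on day 10.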

[7] = target: T1, HSF2BP; assay: Scanning force microscopy; type: physicochemical; details: SFM on mica, in air; HSF2BP at 12 nM
In short: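 HSF2BP was diluted 10,000-fold to 12 nM in 25 mM tris-HCl pH 7.5, 250 mM NaCl, 5 mM β-mercaptoethanol. It was deposited for 30 s on freshly cleaved mica, rinsed with water, dried under filtered air, and imaged in air by SFM. Particle volume distributions were obtained by kernel density analysis.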

[8] = target: T2, HSF2BP + BRME1-M (Homo sapiens, UniProt O75031+Q0VDD7); assay: ITC, BRCA2 fragments versus HSF2BP bound to BRME1-M; type: binding; details: 293 K
T2 sequence (O75031 1-334): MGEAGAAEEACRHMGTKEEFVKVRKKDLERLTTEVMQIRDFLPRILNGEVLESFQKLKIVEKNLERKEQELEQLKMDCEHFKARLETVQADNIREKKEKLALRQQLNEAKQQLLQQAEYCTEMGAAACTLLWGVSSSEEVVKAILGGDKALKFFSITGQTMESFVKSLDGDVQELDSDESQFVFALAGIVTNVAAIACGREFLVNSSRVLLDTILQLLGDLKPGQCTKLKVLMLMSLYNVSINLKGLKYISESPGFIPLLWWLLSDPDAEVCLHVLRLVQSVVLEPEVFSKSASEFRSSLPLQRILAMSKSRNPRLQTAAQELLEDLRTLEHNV
T2 sequence (Q0VDD7 602-641 partner limits assumed): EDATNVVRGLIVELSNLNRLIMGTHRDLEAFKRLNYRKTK

Molecule: BRCA2 fragment 2213–2342 (from UniProt P51587 2213-2342) (domain or fragment)
- dH [1]: -10.9 kcal/mol

Molecule: BRME1-C: synthetic peptide, human BRME1 residues 649 to 668 (PYPSKGPGNIPRGDPPWREL)
- effect on interstrand crosslink repair, in words [2]: no such effect
- binding to HSF2BP, in words [3]: does not bind HSF2BP
- effect on HR repair intermediates, in words [4]: no such effect

Molecule: EFVKVRKKDLERLTTEVMQIRDFLPRILNGEV (peptide, UniProt O75031 19-50, looked up) [HSF2BP helix α1 peptide (residues 19 to 50)]
- stoichiometry N [5]: 4

B1: BRME1: Flag-BRME1 stably produced in HeLa cells (protein, UniProt Q0VDD7 1-668, looked up)
Break repair meiotic …: MTKRKKLRTSGEGLCPPKPLKNPRLGDFYGDPQSSMLGCLHHPEEPEGKLGPVPSTQQHGEEPGKAVSSSPDEETGSPCRLLRQPEKEPAPLPPSQNSFGRFVPQFAKSRKTVTRKEEMKDEDRGSGAFSLETIAESSAQSPGCQLLVETLGVPLQEATELGDPTQADSARPEQSSQSPVQAVPGSGDSQPDDPPDRGTGLSASQRASQDHLSEQGADDSKPETDRVPGDGGQKEHLPSIDSEGEKPDRGAPQEGGAQRTAGAGLPGGPQEEGDGVPCTPASAPTSGPAPGLGPASWCLEPGSVAQGSPDPQQTPSRMGREGEGTHSSLGCSSLGMVVIADLSTDPTELEERALEVAGPDGQASAISPASPRRKAADGGHRRALPGCTSLTGETTGESGEAGQDGKPPGDVLVGPTASLALAPGSGESMMGAGDSGHASPDTGPCVNQKQEPGPAQEEAELGGQNLERDLEGFRVSPQASVVLEHREIADDPLQEPGAQQGIPDTTSELAGQRDHLPHSADQGTWADSLAVELDFLLDSQIQDALDASDFEAPPEQLFPSGNKPGPCWPGPSSHANGDPVAVAKAQPRTFVGIQASEASRMEDATNVVRGLIVELSNLNRLIMGTHRDLEAFKRLNYRKTKLGGKAPLPYPSKGPGNIPRGDPPWREL
modifications: Flag tag
- effect on cell resistance to DNA damage, in words [6]: cancels the disruptive effect of HSF2BP on cancer cell resistance to DNA damage; also recorded: no effect on the cell sensitivity to DNA damage; also recorded: completely abolished the sensitization induced by HSF2BP

B2: armadillo domain: HSF2BP armadillo domain alone (E122-V334) (protein)
chain: EMGAAACTLLWGVSSSEEVVKAILGGDKALKFFSITGQTMESFVKSLDGDVQELDSDESQFVFALAGIVTNVAAIACGREFLVNSSRVLLDTILQLLGDLKPGQCTKLKVLMLMSLYNVSINLKGLKYISESPGFIPLLWWLLSDPDAEVCLHVLRLVQSVVLEPEVFSKSASEFRSSLPLQRILAMSKSRNPRLQTAAQELLEDLRTLEHNV
- particle volume, larger peak [7]: ~90 nm^3
- particle volume, smaller peak [7]: ~35 nm^3

B3: C78A-C120S-C128A (protein, UniProt O75031 1-334, looked up, variant C78A C120S C128A)
Heat shock factor 2-binding …: MGEAGAAEEACRHMGTKEEFVKVRKKDLERLTTEVMQIRDFLPRILNGEVLESFQKLKIVEKNLERKEQELEQLKMDAEHFKARLETVQADNIREKKEKLALRQQLNEAKQQLLQQAEYSTEMGAAAATLLWGVSSSEEVVKAILGGDKALKFFSITGQTMESFVKSLDGDVQELDSDESQFVFALAGIVTNVAAIACGREFLVNSSRVLLDTILQLLGDLKPGQCTKLKVLMLMSLYNVSINLKGLKYISESPGFIPLLWWLLSDPDAEVCLHVLRLVQSVVLEPEVFSKSASEFRSSLPLQRILAMSKSRNPRLQTAAQELLEDLRTLEHNV
- effect on cell resistance to DNA damage, in words [6]: sensitized HeLa cells less than the wild-type protein

B4: BRCA2_2213–2342: BRCA2 fragment 2213–2342 (protein, UniProt P51587 2213-2342, looked up, fragment)
chain: STYSKDSENYFETEAVEIAKAFMEDDELTDSKLPSHATHSLFTCPENEEMVLSNSRIGKRRGEPLILVGEPSIKRNLLNEFDRIIENQEKSLKASKSTPDGTIKDRRLFMHHVSLEPITCVPFRTTKERQ
- ΔH [8]: -10.9 kcal/mol
- ─TΔS [8]: -1.70 kcal/mol
- Kd ([8]; pH 7.5, 10 μM complex in cell, 55 to 60 μM BRCA2 fragment in syringe): 7.8 nM

— publication PMC10610910 (Science Advances, 2023)
